From PubChem BioAssay AID1746 (Sanford-Burnham Center for Chemical Genomics, 2009)

System: Primary human hepatocytes, TRAIL cytotoxicity, ATPlite, 24 h
Test: TRAIL plus compound toxicity in normal liver cells, confirmation, cytotoxicity control for TRAIL sensitizer project, cell-based, primary human hepatocytes, ATPlite luminescence, 24 h (AID 1746)
Details: for cytotoxicity with TRAIL: at 5 µM (top of the series); for cytotoxicity: stronger effect = higher value
Summary of the method: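 Test system: Primary human hepatocytes | Probe or stimulus: TRAIL, 1000 ng/mL final | Doses: Compound at final amounts from 1.25 to 5 µM | Schedule: 4 h compound then 24 h TRAIL, 37 °C | Measured by: ATPlite luminescence | Measure: Cytotoxicity (%) after background subtraction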

[1] = compound alone without TRAIL, at 5 µM
[2] = measured here: TRAIL alone reference, dose or concentration not given here

| Structure (SMILES) | cytotoxicity with TRAIL | cytotoxicity [1] | cytotoxicity [2] |
| --- | --- | --- | --- |
| CSc1nc(-c2ccccc2)nc(C(Cl)Cl)n1 | 68% | 22% | 0% |
| CSc1nc(-c2ccc(C)cc2)nc(C(Cl)Cl)n1 | 67% | 9% | 0% |
| CCSc1nc(-c2ccccc2)nc(C(Cl)Cl)n1 | 73% | 47% | 0% |
